Screening data as filed in PubChem.
RanGTP-Impb inh – inhibitors of RanGTP-importin-beta interaction, primary screen, biochemical, FRET, CFP-Ran, YFP-importin-beta, homogeneous; Ran GTPase (GTP-bound) - importin-beta complex; cell-free CFP-Ran/YFP-importin-beta FRET ratio; inhibition, % (concentration not given with the values); 300,000 compounds, 1.1% hits; AID 2216, 2009;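 active means more than half of the replicate wells show a fall in the fluorescence ratio signal beyond about 16%, limit read from the data, passing the limit was not always enough; inconclusive means exactly half of the replicate wells pass the set limit; inactive means fewer than half of replicates pass the limit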;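 further: 0% = DMSO wells and 100% = Ran loaded with GDP instead of GTP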
Runt-CBFb FRET – inhibitors of RUNX1 Runt–CBFb binding, primary screen, biochemical, FRET, Cerulean-Runt, Venus-CBFb, uHTS | Runt-related transcription factor 1 (Homo sapiens) + Core-binding factor subunit beta … | inhibition, % at 20 µM | Cerulean-Runt/Venus-CBFb FRET ratio 530/480, 1 h | 220,000 compounds, 0.46% hits;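 active means inhibition over about 50% at 20 µM in the single-dose screen, limit read from the data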;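 further: 0% = DMSO wells and 100% = excess unlabeled CBFb competitor control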
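Reagent – Venus-CBFb binding partner, 100 nM · Assay system – Cerulean-tagged RUNX1 Runt domain (FRET donor) fusion protein · Input – 100 nM per protein · Incubation – two 1 h room-temperature incubations shielded from light · Measured by – FRET fluorescence · Medium – Tris buffer pH 7.5 with salts and BSA · Benchmarks – unlabeled CBFb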
Vif imaging – HIV Vif self-association inhibitors, primary screen, imaging, HEK293T, single point | 340,000 compounds, 0.35% hits | inhibition, % at 7.49 µM | AID 602346, 2012 | HEK293T cells, Vif self-association by quenched fluorescence, 24 h; in the data active means inhibition above about 50%, passing the limit was not always enough; inconclusive means no clear call, values can overlap the other calls; inactive means below about 31%
Runt-SMMHC FRET – inhibitors of RUNX1 Runt–CBFb-SMMHC binding, primary screen, biochemical, FRET, Cerulean-Runt, Venus-CBFb-SMMHC, uHTS | Cerulean-Runt/Venus-CBFb-SMMHC FRET ratio 530/480, 1 h | inhibition, % at 20 µM | 220,000 compounds, 0.74% hits;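 active means mean inhibition across duplicate retests at 20 µM reaching about 50%, limit read from the data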;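 further: 0% = DMSO wells and 100% = wells with excess untagged CBFb-SMMHC; inhibitors lower the FRET ratio by blocking Runt binding to CBFb-SMMHC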
Rce1 inh – yeast Rce1p protease inhibitors, primary screen, biochemical, fluorescence, cell-free homogeneous. calls only. 290,000 compounds, 0.27% hits. AID 2563, 2010. CAAX prenyl protease 2 (Saccharomyces cerevisiae (strain ATCC 204508 / S288c)), Q03530. yeast membranes, quenched prenylated peptide cleavage fluorescence;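 active means fall in fluorescence gain of 50% or more versus controls, with final raw signal at or below 3038400; inconclusive means same 50% fall but final raw signal above 3038400; inactive means fall in fluorescence gain under 50%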;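 further: plate controls were neutral control wells for no effect and wells lacking membranes for full effect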
Target sequence (Q03530 whole entry, looked up): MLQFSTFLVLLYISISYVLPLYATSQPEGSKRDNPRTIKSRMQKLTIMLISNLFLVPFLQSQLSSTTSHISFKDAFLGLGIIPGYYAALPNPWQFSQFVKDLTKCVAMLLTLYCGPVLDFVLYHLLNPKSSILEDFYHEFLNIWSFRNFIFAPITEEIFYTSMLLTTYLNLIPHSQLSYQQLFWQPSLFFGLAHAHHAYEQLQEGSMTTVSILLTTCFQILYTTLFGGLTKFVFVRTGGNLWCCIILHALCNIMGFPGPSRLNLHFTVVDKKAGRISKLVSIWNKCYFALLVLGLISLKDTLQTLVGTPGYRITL
Runt-CBFb TRFRET – inhibitors of RUNX1 Runt–CBFb binding, biochemical, TR-FRET; 480 compounds, 20% hits; shares compounds with Runt-CBFb FRET; TR-FRET RUNX1 Runt domain-CBFb binding; inhibition, % at 20 µM; in the data active means inhibition above about 40%
Active calls of the source: *; i = inactive; ? = inconclusive; / = not tested or not shown; + = active, no number. Compounds with a hit are over-represented: about 1.7% of the library has one in this group of screens.

SMILES	RanGTP-Impb inh	Runt-CBFb FRET	Vif imaging	Runt-SMMHC FRET	Rce1 inh	Runt-CBFb TRFRET
CCNC(=O)/C(C#N)=C/c1c(N2CCN(c3ccccc3)CC2)nc2ccccn2c1=O	9	/	0	/	i	/
CN1/C(=C\C(=O)c2cccs2)Sc2ccccc21	?	52*	15	94*	i	0
CCCCCCSc1cc(-c2nc3ccc(C)cn3c2NCc2ccccc2)ccc1OC	-1	/	10	/	i	/
NNc1nc(-c2ccccc2Cl)c2cc(Br)ccc2n1	3	/	-15	/	i	/
C(=N\n1cnnc1)/c1ccc(N2CCOCC2)s1	10	28	18	70*	i	/
CCCn1c(=O)c(C(=O)NCCc2ccc(OC)cc2)c(O)c2ccccc21	?	/	4	/	i	/
CCOC(=O)c1ccccc1NS(=O)(=O)c1cnn(CC)c1C	/	/	-4	/	i	/
COC(=O)C1=C(CSc2nc3c(cc2C#N)CN(C)CC3)OC(N)=C(C#N)C1c1ccccc1F (stereo unspecified)	24*	58*	30	/	i	55*
CN(C)c1nc(-c2cccs2)cc(C(F)(F)F)c1C#N	73*	53*	-3	92*	i	24
COc1ccc(CN2C(=NC(=O)C3CCCO3)SC3CS(=O)(=O)CC32)cc1OC (stereo unspecified)	1	/	-8	/	i	/
S=C1CSc2ccccc2N1	2	53*	-4	12	i	14
CC1=C(C#N)C(C)C2=C(CC(C)(C)CC2=O)N1 (stereo unspecified)	5	22	7	50*	i	/
CN1/C(=C/C(=O)C2CCC2)Sc2ccccc21	4	51*	-1	25	i	8
Cc1cc2c(c(=O)n1CCc1ccccc1)C(c1ccco1)C(C#N)=C(N)O2 (stereo unspecified)	11	62*	-1	/	i	34
Cc1nc2c(N=Nc3ccccc3F)c(N)nn2c(N)c1C#N	1	-5	-16	-6	i	/
Cc1cccc(/C=C(\C#N)C(=O)Nc2ccccn2)c1	11	/	15	/	i	/
Oc1ccc(-c2csc(Nc3ncccn3)n2)cc1O	-2	50*	11	35	i	42*
CC(C)(C)NS(=O)(=O)c1ccc(NC(=O)CS(=O)(=O)Cc2ccccc2)cc1	0	/	-10	/	i	/
Cc1nn(Cc2ccccc2)c2ncccc12	7	/	-12	/	i	/
CC1=C(C#N)C(=O)N(C2CCS(=O)(=O)C2)C(=O)/C1=C\c1ccc(C)o1 (stereo unspecified)	-2	-19	/	-146	i	/
CC(C)C(=O)N(c1ccc2oc(=O)sc2c1)S(=O)(=O)c1cccs1	0	58*	19	37	i	38
COc1ccc(NC(=O)c2cn(-c3ccccc3)nc2-c2ccncc2)cc1	3	0	-2	-2	i	/
CC(=O)N(c1ccc2oc(=O)sc2c1)S(=O)(=O)c1cccs1	7	72*	3	63*	i	22
Oc1ccc(-c2csc(-c3cccnc3)n2)cc1O	-1	53*	-1	33	i	68*
CC(=O)N1CC[n+]2c(-c3ccc(Cl)cc3)csc21	-1	60*	3	58*	i	10
SMILES	RanGTP-Impb inh	Runt-CBFb FRET	Vif imaging	Runt-SMMHC FRET	Rce1 inh	Runt-CBFb TRFRET
O=C1CC(c2ccco2)CC(O)=C1C=NCCO (stereo unspecified)	1	81*	/	-5	i	21
N#Cc1c(Cl)nc(SCc2ccccc2)nc1-c1ccccc1	/	113*	/	-2	/	/
Nc1nonc1-c1nc2ccccc2n1CC(=O)Nc1ccccc1	-4	-1	5	-2	i	/
COc1ccc2ccccc2c1C(O)c1nccn1C (stereo unspecified)	0	55*	2	115*	i	-2
COC(=O)c1sc(-c2ccc(Cl)cc2)cc1NC(=O)CSCC(=O)O	0	0	51*	-2	i	/
O=C(Nc1cccc(N2C(=O)C3C4C=CC(C4)C3C2=O)c1)c1cccs1 (stereo unspecified)	?	0	-2	1	i	/
COCCN(C(=S)Nc1c(C)cc(C)cc1C)C(C)c1cccnc1 (stereo unspecified)	?	51*	7	42	i	-12
COc1ccc2nc(C)cc(NCc3ccc(F)cc3)c2c1	-12	/	91*	/	i	/
O=C1C(O)CC2c3ccccc3CC3(CCCC3)N12 (stereo unspecified)	-2	58*	15	2	i	28
CN(C)NC(=S)Nc1ccc2nc(-c3ccccn3)c(-c3ccccn3)nc2c1	48*	3	18	-189	i	/
Cc1ccc(NC(=O)NC2CC(=O)N(c3ccc4c(c3)OCCO4)C2)c(C)c1 (stereo unspecified)	7	/	-6	/	i	/
CCOC(=O)c1cnc2ccc(C)cc2c1Sc1ccc(F)cc1	-4	86*	-5	-10	i	-48
CSC[C@H](NC(=O)COc1cc2c(c3oc(=O)cc(C)c13)CCC(C)(C)O2)C(=O)O	3	/	-9	/	+	/
COc1cc(/C=C(\C#N)C(=O)Nc2ccccn2)ccc1O	5	/	1	/	i	/
COc1cc(OC)cc(C(=O)/C=C2\Sc3ccccc3N2C)c1	2	57*	-3	48	i	6
COc1ccccc1CCNC(=O)C(=O)NCCC1CCCCN1S(=O)(=O)c1ccccc1 (stereo unspecified)	37*	/	-5	/	i	/
Cc1ccc(NC(=O)c2cc(S(=O)(=O)N(C)C)ccc2N2CCCC2)cc1S(=O)(=O)N(C)C	?	/	0	/	i	/
COc1cccc2[nH]c3c(Cl)ncnc3c12	3	52*	-7	2	i	28
CCN(CC)c1ccc2cc(C(=O)Nc3cccnc3N3CCOCC3)c(=O)oc2c1	/	59*	/	79*	/	17
CC(C)NC(=O)c1cccc(Cn2cc(Cl)cn2)c1	4	54*	-9	2	i	-8
